Source: paper PMC6648814 (ACS Omega, 2019)

Experiments:
DfrB4 = molecular target: T1, DfrB4 (Escherichia coli, UniProt Q8VNN1); experiment: DfrB4 inhibition, kinetic assay; format: biochemical
T1 sequence (Q8VNN1 1-78): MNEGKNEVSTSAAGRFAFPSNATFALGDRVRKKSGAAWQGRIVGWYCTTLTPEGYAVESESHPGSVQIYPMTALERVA

hDfr = molecular target: T2, hDfr (Homo sapiens, UniProt P00374); experiment: human Dfr inhibition, kinetic assay; format: biochemical; conditions: for inhibition of hDfr (in words): selectivity
T2 sequence (P00374 1-187): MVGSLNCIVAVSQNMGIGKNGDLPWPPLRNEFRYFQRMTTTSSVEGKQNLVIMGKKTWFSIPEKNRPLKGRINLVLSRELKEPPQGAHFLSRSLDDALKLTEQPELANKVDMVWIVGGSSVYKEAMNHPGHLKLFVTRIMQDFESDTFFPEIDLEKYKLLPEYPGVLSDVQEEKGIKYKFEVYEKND
Outline: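 His6-tagged human Dfr, purified by nickel affinity (stepwise imidazole in 0.1 M potassium phosphate, pH 8.0), then gel filtration in 0.1 M potassium phosphate, pH 7.5. Protein quantified by Bio-Rad assay. Kinetic assay at pH 7. Test compound tested up to the highest concentration that absorbance and precipitation allowed. IC50 determined per earlier method, with Ki calculated from IC50.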

DfrB1 [1] = molecular target: T3, DfrB1 (Escherichia coli, UniProt P00383); experiment: DfrB1 inhibition, spectrophotometric kinetic assay; format: biochemical; conditions: for IC50: DfrB1 IC50, pH 7; for inhibition of DfrB1 (in words): at the highest concentration that could be assayed; for fold change of DfrB1 Ki relative to 1: greater Ki / weaker than 1; for Hill coefficient: DfrB1 inhibition, Hill plot
T3 sequence (P00383 1-78): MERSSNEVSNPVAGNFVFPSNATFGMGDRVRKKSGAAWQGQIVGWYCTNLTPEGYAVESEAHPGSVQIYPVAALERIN

[2] = Solubility limit in assay medium; format: physicochemical; conditions: 10% DMSO, aqueous with cosolvent or surfactant or cyclodextrin
apo-DfrB1 = conditions: read-out: Kd1; binding on the apo-DfrB1; cited from earlier work
DfrB1 [3] = molecular target: T3, DfrB1; conditions: DfrB1 substrate KM; cited from earlier work
E. coli expressing DfrB4 = conditions: highest TMP concentration dissolved in the medium, 600 μg/mL; cited from earlier work

| Compound | Ki (DfrB4) [µM] | IC50 (hDfr) [µM] | Ki (DfrB1 [1]) [µM] | IC50 (DfrB1 [1]) [µM] | further results |
| --- | --- | --- | --- | --- | --- |
| O=C(O)c1ccc2[nH]c(-c3ccc(OCCC(O)COc4ccc(-c5nc6cc(C(=O)O)ccc6[nH]5)cc4)cc3)nc2c1 (stereo not shown) [Compound 3] | 3.9 ± 0.9 | > 500 | 3.5 ± 1.7 | 110 ± 10 | inhibition of hDfr (in words) (hDfr): no inhibition |
| O=C(O)c1ccc2[nH]c(-c3ccc(OC/C=C/COc4ccc(-c5nc6cc(C(=O)O)ccc6[nH]5)cc4)cc3)nc2c1 [Compound 10] |  | > 400 | 2.8 ± 0.8 | 90 ± 20 | inhibition of hDfr (in words) (hDfr): did not inhibit |
| O=C(O)c1ccc2[nH]c(-c3ccc(OCc4ccc(COc5ccc(-c6nc7cc(C(=O)O)ccc7[nH]6)cc5)cc4)cc3)nc2c1 [Compound 11] |  | > 100 | 6.1 |  | inhibition of hDfr (in words) (hDfr): did not inhibit; solubility [2]: ≤ 100 µM |
| O=C(O)c1ccc(OCCCCCCOc2ccc(C(=O)O)cc2)cc1 [Compound 12] |  |  |  | > 500 |  |
| O=C(O)c1ccc(OCCCCCCCCCCCCOc2ccc(C(=O)O)cc2)cc1 [Compound 15] |  |  |  | > 250 |  |
| O=C(O)Cc1ccc(OCCCCCCOc2ccc(CC(=O)O)cc2)cc1 [Compound 16] |  |  |  | > 500 | inhibition of DfrB1 (in words) (DfrB1 [1]): No inhibition was observed |
| O=C(O)CCc1ccc(OCCCCOc2ccc(CCC(=O)O)cc2)cc1 [Compound 17] |  |  |  | > 200 | inhibition of DfrB1 (in words) (DfrB1 [1]): No inhibition was observed |
| O=C(O)c1ccc2cc(-c3ccc(OCCCCCCCCOc4ccc(-c5ccc6cc(C(=O)O)ccc6c5)cc4)cc3)ccc2c1 [Compound 18] |  |  |  | > 200 | inhibition of DfrB1 (in words) (DfrB1 [1]): abolished inhibition |
| O=C(O)c1ccc2[nH]c(-c3cccc(OCC(O)COc4cccc(-c5nc6cc(C(=O)O)ccc6[nH]5)c4)c3)nc2c1 [Compound 19] |  | > 500 | 12 ± 3 | 400 ± 100 | fold change of DfrB1 Ki relative to 1 (DfrB1 [1]): 3 fold |
| O=C(O)c1ccc2nc(-c3ccc(OCCC(O)COc4ccc(-c5nc6ccc(C(=O)O)cc6[nH]5)cc4Br)c(Br)c3)[nH]c2c1 (stereo not shown) [Compound 20b] | 3.7 ± 0.7 | > 400 | 2.6 ± 0.7 | 80 ± 20 |  |
| O=C(O)c1ccc2nc(-c3ccc(OCCCOc4ccc(-c5nc6ccc(C(=O)O)cc6[nH]5)cc4Br)c(Br)c3)[nH]c2c1 [Compound 21] |  | > 400 | 1.7 ± 0.6 | 60 ± 20 |  |
| O=C(O)c1ccc2nc(-c3ccc(OCC(COc4ccc(-c5nc6ccc(C(=O)O)cc6[nH]5)cc4)(COc4ccc(-c5nc6ccc(C(=O)O)cc6[nH]5)cc4)COc4ccc(-c5nc6ccc(C(=O)O)cc6[nH]5)cc4)cc3)[nH]c2c1 [Compound 31] | 1.9 ± 0.5 |  | 1.1 ± 0.3 |  | fold lower DfrB1 Ki than the best inhibitors (DfrB1 [1]): 2- to 12 fold; Hill coefficient (DfrB1 [1]): 1.1 ± 0.4 |
| O=C(O)c1ccc2[nH]c(-c3ccc(OCc4ccccc4COc4ccc(-c5nc6cc(C(=O)O)ccc6[nH]5)cc4)cc3)nc2c1 [Compound 33] | 11 ± 1.3 |  | 7.4 ± 2.7 |  | inhibition of hDfr (in words) (hDfr): no inhibition; Hill coefficient (DfrB1 [1]): 1.1 ± 0.1; fold change of DfrB1 Ki relative to 1 (DfrB1 [1]): 2 fold; mode of inhibition (Dixon plot) (DfrB1 [1]; varying NADPH, saturating DHF, with respect to NADPH binding): competitive |
| Nc1nc(=O)c2c([nH]1)NCC(CNc1ccc(C(=O)N[C@@H](CCC(=O)O)C(=O)O)cc1)=N2 [DHF, dihydrofolate] |  |  |  |  | Kd (apo-DfrB1): 120 µM |
| NC(=O)C1=CN([C@@H]2O[C@H](COP(=O)(O)OP(=O)(O)OC[C@H]3O[C@@H](n4cnc5c(N)ncnc54)[C@H](OP(=O)(O)O)[C@@H]3O)[C@@H](O)[C@H]2O)C=CC1 [NADPH] |  |  |  |  | Km (DfrB1 [3]): 1.6 ± 0.02 µM; Km (DfrB4; DfrB4 substrate KM): 2.8 ± 0.6 µM; Kd (apo-DfrB1): 2.5 µM |
| COc1cc(Cc2cnc(N)nc2N)cc(OC)c1OC [TMP, Trimethoprim, reference compound] | 550 |  | 600 |  | TMP resistance conferred by DfrB4 expression (E. coli expressing DfrB4): complete resistance |
